For 35 molecules, inhibition results are on record in PubChem BioAssay AID1885 (Broad Institute, 2009).

The whole screen tested about 300,000 compounds, of which about 4,400 (1.5%) were called active.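 The calls were made as follows: active = mean inhibition across valid replicates above about 55% (limit read from the data); inconclusive = mean below that limit but half or more replicates reach it; inactive = mean below it, under half of replicates reach it.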 Only a selection was taken, and actives are over-represented in it overall.

This assay can be described thus: inhibitors of intracellular T. cruzi growth, primary screen, luminescence, NIH3T3 host cells (AID 1885).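 Also: signal also drops with host cell toxicity which is not excluded here; 0% = plate median of DMSO wells and 100% = zero luminescence signal; higher percent means less beta-gal luminescence so fewer parasites.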 The following applies: T. cruzi beta-gal in NIH3T3, luminescence, 90 h; active compounds read high; concentration not given here. In outline:
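Assay system: NIH/3T3 fibroblasts plus reporter T. cruzi. Amount: NIH/3T3 cells, 5,000 per well. Buffer or medium: DMEM, 2% fetal bovine serum. Doses: compound pinned at 50 nL/well, DMSO. Schedule: ≥90 h infection period, 3 h prior cell attachment. Signal: luminescent β-galactosidase signal after 60 min lysis. Read-out: parasite load inhibition, %.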
By inhibition is commonly meant the change of the read-out against control, counted positive when it falls. In the case of `CN1CCC(OC(=O)c2cccc(F)c2)CC1`, the inhibition was 58.3% (active).

As for `Cc1ccc(C)c(NC2=NCCCS2)c1`, the inhibition is 8.9% (inactive).

As for `COC(=O)C(c1ccccc1)N1CCCCCC1` (stereo not given), the inhibition is -2.88% (inactive).

Take `CCOP(=O)(OCC)C(NC(=O)NC)C(N)=O` (stereo not given): the inhibition is 2.29% (inactive).

For the molecule `CCN1CC2C3CCC(C)(O3)C2C1` (stereo not given), the inhibition was -4.25% (inactive).

With `CC(C)Oc1cccc(C(=O)C2CCCN(C3CCOCC3)C2)c1` (stereo not given), the inhibition is -14% (inactive).

Consider `CCCCCCCCCCCCn1ccc(=N)cc1`, for which the inhibition is 58.9% (active).

On to `CCC/C(=N\O)c1c[nH]c2ccccc12`, for which the inhibition is -2.44% (inactive).

As for `COc1ccc(N2C(=O)/C(=C/c3ccco3)C(=O)NC2=S)cc1`, the inhibition was -2.75% (inactive).

As for `C[C@@]1([C@@H](NP(=O)(c2ccccc2)c2ccccc2)c2ccccc2)C[C@H]1CCO`, the inhibition was 1% (inactive).

As to `CC(C)c1ccc(-n2c(O)c(/C=N/N3CCOCC3)c(=O)[nH]c2=S)cc1`, the inhibition was -9.55% (inactive).

On to `CCOc1ccc(-c2cc(C)[n+](CCN(CC)CC)c(-c3ccc(OCC)cc3)c2)cc1`, for which the inhibition is 64.1% (active).

As for `O=C(c1ccccc1[N+](=O)[O-])N1CCC2(CC1)OCCO2`, the inhibition was -12.5% (inactive).

On to `COc1cccc(CN2CCCC(C(=O)c3ccccc3SC)C2)c1O` (stereo not given), for which the inhibition is 0.0491% (inactive).

For the molecule `CC(=O)c1c(O)n(C2CCCCCC2)c(=O)[nH]c1=O`, the inhibition is -10.9% (inactive).

Take `CN1C2C=C(N(C(=O)c3ccc(Cl)cc3)c3ccccc3)CC1CC2` (stereo not given): the inhibition is 9.22% (inactive).

For the molecule `CC1=C(C(=O)Nc2ccccc2)SCCO1`, the inhibition was -24.2% (inactive).

In the case of `COc1ccc(Br)cc1CNCCc1cccc(Cl)c1`, the inhibition is 56.8% (active).

Turning to `COc1ccccc1N1CCN(C(CNC(=O)Oc2ccccc2)c2cccnc2)CC1` (stereo not given), the inhibition was 61.2% (active).

With `COc1cc(C(c2c(O)c3ccccc3oc2=O)c2c(C)n(C)n(-c3ccccc3)c2=O)ccc1O` (stereo not given), the inhibition was -33% (inactive).

Take `O=C(NCC(c1cccnc1)N1CCN(c2ccccc2)CC1)Oc1ccccc1` (stereo not given): the inhibition is 64.2% (active).

For `CCOc1ccc(CN(CCCl)CCCl)cc1C(=O)OC`, the inhibition is -1.04% (inactive).

Consider `CC1=CC(=Cc2sc3ccccc3[n+]2C)C=C(C)O1`, for which the inhibition was 81.1% (active).

With `O=C1N=c2ccccc2=C/C1=C\c1c(O)[nH]c(=S)[nH]c1=O`, the inhibition is -14% (inactive).

For the molecule `COc1ccc(CNCCc2c[nH]c3ccccc23)cc1OC`, the inhibition was 8.16% (inactive).

Turning to `C=CCN1C(=O)NC(=O)/C(=C/c2ccc(OCC(=O)Nc3ccc(C)cc3)cc2)C1=O`, the inhibition is 12.8% (inactive).

On to `O=C(NC(c1ccc(Cl)cc1)P(=O)(Oc1ccccc1)Oc1ccccc1)OCc1ccccc1` (stereo not given), for which the inhibition was 12.3% (inactive).

`COc1cccc(OC)c1C(=O)NC(=S)N1C[C@H]2C[C@H](C1)c1cccc(=O)n1C2`: the inhibition was 0.307% (inactive).

Regarding `Cc1ccc(C2CN(C)CC2C(=O)c2ccc(F)cc2)cc1` (stereo not given), the inhibition was -5.25% (inactive).

Consider `Cc1ccc(-c2nn(CCC#N)cc2C(=O)O)cc1C`, for which the inhibition was -14.3% (inactive).

`COc1ccc(-n2c(O)c(C(C)=Nc3ccc4c(c3)CCC4)c(=O)[nH]c2=O)cc1`: the inhibition was -27.7% (inactive).

Consider `COc1ccc(CNCCc2ccc3c(c2)OCO3)c(OC)c1OC`, for which the inhibition is 50.2% (inactive).

As for `c1ccc(CCN2CCC3(CC2)OCCO3)cc1`, the inhibition is 8.57% (inactive).

As to `CCc1nc2ccccc2c(=O)n1-c1cccc(OC)c1`, the inhibition was -3.64% (inactive).

With `COc1ccccc1-n1c(O)c(C=NC2CC2)c(=O)[nH]c1=O`, the inhibition is -10.6% (inactive).
